From ChEMBL document CHEMBL1806495, “Phenylpropenamide derivatives: anti-hepatitis B virus activity of the Z isomer, SAR and the search for novel analogs” (Bioorg Med Chem Lett, 2011)
Active and inactive are the calls of the source. The rule behind the calls is not given here.

Tests used:
Hepatitis B virus [1] = experiment: Antiviral activity against HBV infected in human HepAD38 cells assessed as inhibition of viral DNA synthesis after 3 days; type: functional; conditions: HePAD38, 72 h
How it was run: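 Anti-HBV readout in the Hep AD38 cellular assay: the value is reported as EC90, the compound concentration that inhibits viral DNA synthesis by 90%.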

[2] = Cytotoxicity against human HepAD38 cells; type: cell-based
How it was run: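 Viability of Hep AD38 cells measured within the same cellular assay. The value is reported as CC90, the drug concentration that reduces cell viability by 90%.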

Hepatitis B virus [3] = experiment: Antiviral activity against HBV infected in human HepAD38 cells assessed as inhibition of viral DNA synthesis up to 100 uM after 3 days; type: functional, organism-based

SMILES	EC90 (Hepatitis B virus [1])	CC90 [2]	inhibition (Hepatitis B virus [3])
O=C(N/C(C(=O)N1CCCCC1)=C(\Cl)c1cccc2c1OCO2)c1ccccc1	9.9 µM	> 10 µM	–
O=C(c1c(-c2ccccc2)ccn1C(=O)c1ccccc1)N1CCCCC1	> 10 µM	> 10 µM	–
O=C(c1c(-c2ccccc2)ccn1C(=O)c1ccc(Br)cc1)N1CCCCC1	> 10 µM	> 10 µM	–
C/C(=C(/NC(=O)c1ccc(Cl)cc1)C(=O)N1CCCCC1)c1ccccc1	1.92 µM	> 10 µM	–
COc1ccc(C(=O)N/C(C(=O)N2CCCCC2)=C(\Cl)c2ccccc2)cc1	> 10 µM	> 10 µM	–
C/C(=C(/NC(=O)c1ccc(Br)cc1)C(=O)N1CCCCC1)c1ccccc1	3.92 µM	> 10 µM	–
O=C(N/C(C(=O)N1CCCCC1)=C(\Br)c1cccc2c1OCO2)c1ccc([N+](=O)[O-])cc1	1.25 µM	> 10 µM	–
COc1ccccc1/C(Cl)=C(/NC(=O)c1ccccc1)C(=O)N1CCCCC1	1.71 µM	> 10 µM	–
O=C(N/C(C(=O)N1CCCCC1)=C(\Cl)c1ccccc1)c1ccc(Cl)cc1	1.25 µM	> 10 µM	–
CC1CCCN(C(=O)/C(NC(=O)c2ccccc2)=C(/Cl)c2ccccc2)C1 (stereo unspecified)	6.43 µM	> 10 µM	–
Cc1ccc(/C(Cl)=C(/NC(=O)c2ccccc2)C(=O)N2CCCCC2)cc1	> 10 µM	> 10 µM	–
O=C(C1C(c2ccccc2)CCN1C(=O)c1ccccc1)N1CCCCC1 (stereo unspecified)	> 10 µM	> 10 µM	–
O=C(N/C(C(=O)N1CCCCC1)=C(\Cl)c1ccccc1)c1ccc(F)cc1	2.17 µM	> 10 µM	–
O=C(N/C(C(=O)N1CCCCC1)=C(\Br)c1ccccc1)c1ccccc1	5.9 µM	> 10 µM	–
COc1cc([N+](=O)[O-])ccc1C(=O)N/C(C(=O)N1CCCCC1)=C(\Cl)c1ccccc1	> 10 µM	> 10 µM	–
COc1ccccc1/C(Br)=C(/NC(=O)c1ccccc1)C(=O)N1CCOCC1	2.78 µM	> 10 µM	–
O=C(N/C(C(=O)N1CCCCC1)=C(\Cl)c1ccccc1F)c1ccccc1	1.81 µM	> 10 µM	–
COc1ccccc1/C(Cl)=C(/NC(=O)c1ccccc1)C(=O)N1CCOCC1	4.72 µM	> 10 µM	–
O=C(N/C(C(=O)N1CCCCC1)=C(\Br)c1ccccc1)c1ccc(Cl)cc1	0.91 µM	> 10 µM	–
O=C(C1C(c2ccccc2)CCN1C(=O)c1ccc(Br)cc1)N1CCCCC1 (stereo unspecified)	> 10 µM	> 10 µM	–
O=C(N/C(C(=O)N1CCCCC1)=C(\Cl)c1ccccc1)c1ccccc1	5.51 µM	> 10 µM	–

SMILES	EC90 (Hepatitis B virus [1])	CC90 [2]	inhibition (Hepatitis B virus [3])
O=C(N/C(C(=O)N1CCCCC1)=C(\Cl)c1ccccc1)c1ccc([N+](=O)[O-])cc1	1.67 µM	> 10 µM	–
COc1ccccc1/C(Cl)=C(/NC(=O)c1ccc([N+](=O)[O-])cc1)C(=O)N1CCCC1	1.69 µM	> 10 µM	–
COc1ccccc1C1=C(C(=O)N2CCCCC2)N(C(=O)c2ccccc2)CC1	> 10 µM	> 10 µM	–
O=C(N/C(C(=O)N1CCCCC1)=C(\Cl)c1cccc2c1OCO2)c1ccc([N+](=O)[O-])cc1	4.66 µM	> 10 µM	–
O=C(N/C(C(=O)N1CCCCC1)=C(\Cl)c1ccccc1)c1ccc([N+](=O)[O-])cc1Br	4.06 µM	> 10 µM	–
O=C(N/C(C(=O)N1CCCCC1)=C(\Cl)c1ccccc1)c1ccc(Br)cc1	6.04 µM	> 10 µM	–
COc1ccccc1/C(Cl)=C(/NC(=O)c1ccc([N+](=O)[O-])cc1)C(=O)N1CCCCC1	0.56 µM	> 10 µM	–
CN1CCN(C(=O)/C(NC(=O)c2ccccc2)=C(/Cl)c2ccccc2)CC1	> 10 µM	> 10 µM	–
O=C(N/C(C(=O)N1CCOCC1)=C(\Cl)c1ccccc1)c1ccccc1	> 10 µM	> 10 µM	–
O=C(N/C(C(=O)N1CCCCC1)=C(\Cl)c1ccccc1)c1ccc([N+](=O)[O-])cc1[N+](=O)[O-]	> 10 µM	> 10 µM	–
O=C(N/C(C(=O)N1CCCCC1)=C(/Cl)c1ccccc1)c1ccccc1	–	–	inactive
O=C(N/C(C(=O)N1CCCCC1)=C(\Cl)c1ccc(Cl)cc1)c1ccccc1	> 10 µM	> 10 µM	–
O=C(C1=C(c2ccccc2)CCN1C(=O)c1ccc(Br)cc1)N1CCCCC1	> 10 µM	> 10 µM	–
O=C(N/C(C(=O)N1CCCCC1)=C(\Cl)c1ccccc1)c1ccc([N+](=O)[O-])cc1C(F)(F)F	> 10 µM	> 10 µM	–
Cc1ccc(C(=O)N/C(C(=O)N2CCCCC2)=C(\Cl)c2ccccc2)cc1	2.9 µM	> 10 µM	–
Cc1ccccc1/C(Cl)=C(/NC(=O)c1ccccc1)C(=O)N1CCCCC1	1.8 µM	> 10 µM	–
CS(=O)(=O)c1ccc(C(=O)N/C(C(=O)N2CCCCC2)=C(\Cl)c2ccccc2)cc1	> 10 µM	> 10 µM	–
O=C(N/C(C(=O)N1CCCC(F)(F)C1)=C(\Cl)c1ccccc1)c1ccccc1	> 10 µM	> 10 µM	–
COc1ccccc1/C(Br)=C(/NC(=O)c1ccc([N+](=O)[O-])cc1)C(=O)N1CCCC1	0.39 µM	> 10 µM	–
O=C(C1=C(c2ccccc2)CCN1C(=O)c1ccccc1)N1CCCCC1	> 10 µM	> 10 µM	–
